Laboratory results published in paper PMC8048816 (Angewandte Chemie (International Ed. in English), 2021).
Read-outs that look alike come from different tables or passages of the source.

Columns and labels:
Format in all cases: binding
LecA [1] = molecular target: T1, LecA (Pseudomonas aeruginosa, UniProt Q05097); experiment: ligand-observed T1ρ relaxation NMR; details: for effect of excess Me‐α‐D‐Gal on T1ρ relaxation with LecA: displacement experiment; for T1ρ relaxation rate in presence of LecA: with vs without LecA
T1 sequence (Q05097 2-122 limits assumed): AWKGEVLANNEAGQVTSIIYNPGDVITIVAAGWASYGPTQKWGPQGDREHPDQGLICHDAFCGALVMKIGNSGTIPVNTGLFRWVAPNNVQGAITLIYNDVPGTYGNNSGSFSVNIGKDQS

LecA [2] = molecular target: T1, LecA; experiment: thermal shift assay; details: change of LecA melting point, 4 mM test compound, average of two experiments
LecA [3] = molecular target: T1, LecA; details: for FP with 2ME Inhibition [%] at 4 mM / FP Inhibition [%] at 4 mM: 4 mM catechol, average and std. dev. of 3 experiments; for FP with 2ME Inhibition [%] at 4 mM: with 2-mercaptoethanol; for FP Inhibition [%] at 4 mM: without 2-mercaptoethanol
Procedure, shortened: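 Competitive fluorescence polarization assay measuring displacement of a Cy5-labelled galactoside probe from LecA. The Cy5 probe replaced an earlier fluorescein conjugate to avoid spectral overlap. Test compound at 4 mM, with or without 2-mercaptoethanol; some compounds at 25 % DMSO. Methyl α-D-galactoside as positive control. Percent inhibition given as average and std. dev. of 3 experiments.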

5FW‐LecA = molecular target: T2, 5FW‐LecA (Pseudomonas aeruginosa, UniProt Q05097); experiment: protein-observed 19F; details: 1.5 mM catechol, 200 µM 5FW-LecA; n.s.=not significant
T2 sequence (Q05097 2-122 limits assumed): T1 sequence (Q05097 2-122 limits assumed)

LecA [4] = molecular target: T1, LecA; details: read-out: inhibition at 3.3 mM
Procedure, shortened: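 Purchased virtual-screening hits from the NCI Diversity IV set, selected for structural diversity, were tested once at 3.3 mM. Assay: the established competitive fluorescence polarization assay, scoring displacement of a fluorescent galactoside ligand from LecA as percent inhibition.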

human Langerin CRD = human Langerin CRD (Homo sapiens, UniProt Q9UJ71, V278A); experiment: 1H-15N HSQC NMR; details: 1 mM compound, 100 μM Langerin CRD
LecA [5] = molecular target: T1, LecA; experiment: surface plasmon resonance
Procedure, shortened: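 Recombinant LecA was immobilized for SPR. Test compound was injected at two concentrations: 0.2 and 1 mM, or 0.2 and 0.5 mM for some compounds. Steady-state binding responses were read from sensorgrams. 0.1 mM pNPGal was injected as positive control to monitor LecA activity and normalize data. Kd came from multi-cycle kinetic analyses of prioritized compounds.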

Langerin ECD = Langerin ECD (Homo sapiens, UniProt Q9UJ71); experiment: 1H STD competition NMR with mannose; details: 1 mM compound, 20 μM Langerin ECD, 100 mM D-mannose
[6] = read-out: FP Inhibition [%] at 4 mM
[7] = read-out: FP with 2ME Inhibition [%] at 4 mM

Sequence of Langerin ECD (Q9UJ71 65-328 limits assumed): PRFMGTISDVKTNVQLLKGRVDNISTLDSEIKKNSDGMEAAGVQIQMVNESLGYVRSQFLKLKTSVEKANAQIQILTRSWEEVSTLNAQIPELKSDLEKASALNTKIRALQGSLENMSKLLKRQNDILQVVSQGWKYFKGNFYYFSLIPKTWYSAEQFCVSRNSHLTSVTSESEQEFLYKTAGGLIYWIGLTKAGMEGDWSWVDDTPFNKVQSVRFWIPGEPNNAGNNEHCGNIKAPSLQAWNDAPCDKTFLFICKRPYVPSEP
Sequence of human Langerin CRD (Q9UJ71 202-320 V278A): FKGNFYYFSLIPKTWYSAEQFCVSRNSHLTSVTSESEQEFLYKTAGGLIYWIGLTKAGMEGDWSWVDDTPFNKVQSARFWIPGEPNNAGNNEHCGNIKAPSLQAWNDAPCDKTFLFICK

SMILES	effect of excess Me‐α‐D‐Gal on T1ρ relaxation with LecA (LecA [1])	T1ρ relaxation rate in presence of LecA (LecA [1])	TSA ΔT [K] (LecA [2])	FP with 2ME Inhibition [%] at 4 mM (LecA [3])	FP Inhibition [%] at 4 mM (LecA [3])	PrOF NMR CSP of W42 [ppm] (5FW‐LecA)	inhibition at 3300 µM (LecA [4])	inhibition at 4000 µM (LecA [3]; [6])	inhibition at 4000 µM (LecA [3]; [7])	chemical shift perturbations of Langerin CRD resonances (human Langerin CRD)	Kd (LecA [5])	ligand efficiency (LecA [5]; from SPR Kd)	reduction in peak intensities in STD NMR spectra in presence of mannose (Langerin ECD)
CC(C)(C)c1ccc(O)c(O)c1 [Compound 13, 4‐tert‐butyl catechol]	no significant effect	much weaker	−15.4 K	none	inconcl.	0.130 ppm							
CC(C)C(=O)c1ccc(O)c(O)c1 [Compound 21, 4‐isobutyryl catechol]	fully reversed to the free state	strongly increased	+0.35 K			0.08 ppm	~10%	10 ± 2%	11 ± 2%				
N#Cc1cccc(O)c1O [Compound 3, 3‐cyano catechol]			+1.8 K			0.045 ppm		23 ± 2%	23%	promoted chemical shift perturbations (CSPs)	1.11 ± 0.07 mM	0.40	65%
O=C(c1ccccc1)c1ccc(O)c(O)c1 [Compound 23, 4‐benzoyl catechol]			+0.36 K			0.110 ppm		39 ± 5%	39%				
Cc1ccc(O)c(O)c1 [Compound 11, 4‐methyl catechol]			−11.0 K	none	inconcl.	n.s.							
Oc1ccccc1O [Compound 1, catechol]			−4.5 K	none	inconcl.	n.s.							
O=C(c1ccc(Cl)cc1)c1ccc(O)c(O)c1 [Compound 24, 4‐parachlorobenzoyl catechol]						0.185 ppm		29 ± 3%	22 ± 2%				
